The test system of data set [1] is Saccharomyces cerevisiae. The data set can be described thus: Potentiation of fluconazole-induced antifungal activity against Saccharomyces cerevisiae AD1-8u(-) by checkerboard method. In kind it is functional. An outline of the steps:
(§1)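 Checkerboard per CLSI in AD1-8u⁻ control, AD-CDR1 or AD-MDR1 cells (10⁴ cells) grown 48 h at 30 °C. Fluconazole 4-209 μM crossed with compound 0.25-400 μM. Growth read by optical density. FIC of each agent is its MIC in combination divided by its MIC alone. FICI is the sum of the fluconazole and compound FICs, with values below 0.5 taken as synergy.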

Data set [2] has as its system Candida albicans. The data set can be described thus: Inhibition of Candida albicans MDR1 expressed in Saccharomyces cerevisiae AD assessed as reduction in nile red dye efflux at 70 uM after 30 mins by flow cytometry relative to control. An outline of the steps: (§2)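 AD-CDR1 or AD-MDR1 cells grown in YEPD at 30 °C with shaking from OD600 0.1 to 0.25, then resuspended as a 5% suspension in 1:2 YEPD:water. Nile Red (final 7 μM) added with or without compound at 70 μM, 30 min at 30 °C. Cells washed twice and 10,000 cells analysed by flow cytometry. Efflux rate expressed relative to untreated control cells. Means ± SD, three independent experiments.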

A short description of data set [3]: Lipophilicity, log P of the compound. Format: physicochemical. To be noted: octanol/water.
The subject of data set [4] is Candida albicans. As to the kind of experiment: Inhibition of Candida albicans CDR1 expressed in Saccharomyces cerevisiae AD assessed as ratio of compound MIC80 in combinantion with fluconazole to compound alone MIC80 for Saccharomyces cerevisiae AD by checkerboard method. An outline of the steps:
(§3)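 Checkerboard per CLSI with 10⁴ cells of AD-CDR1, AD-MDR1 or AD1-8u⁻, grown 48 h at 30 °C. Fluconazole 4-209 μM crossed with compound 0.25-400 μM, growth read by optical density. Compound FIC is the compound MIC in combination with fluconazole divided by its MIC alone.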

In data set [5] the test system is Saccharomyces cerevisiae. As to the kind of experiment: Synergistic antifungal activity against Saccharomyces cerevisiae AD1-8u(-) assessed as ratio of compound MIC80 in combinantion with fluconazole to compound alone MIC80 by checkerboard method. In kind it is functional. An outline of the steps: as §3
The subject of data set [6] is Saccharomyces cerevisiae. As to the kind of experiment: Antifungal activity against Saccharomyces cerevisiae AD over-expressing Candida albicans MDR1 after 48 hrs. In kind it is functional. An outline of the steps: (§4)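 Yeast (10⁴ cells) grown in YEPD at 30 °C for 48 h with inhibitors at 0.25-400 μM (DMSO stocks); growth read by optical density, inhibitor-free growth set as 100%. MIC80 = concentration giving 80% growth inhibition. RI = MIC80 in AD-CDR1 or AD-MDR1 divided by MIC80 in control AD1-8u⁻. Means ± SD, duplicate samples, at least three independent experiments.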

Data set [7] has as its system Saccharomyces cerevisiae. The data set can be described thus: Antifungal activity against Saccharomyces cerevisiae AD1-8u(-) after 48 hrs. Format: functional. An outline of the steps: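 S. cerevisiae AD1-8u⁻ control strain revived from glycerol stock on YEPD plates and grown in YEPD at 30 °C. 10⁴ cells exposed to compound at 0.25-400 μM for 48 h at 30 °C. Growth read as optical density, with no-inhibitor growth as 100%. MIC80 is the concentration giving 80% growth inhibition. Means ± SD of duplicates from at least three independent experiments.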

Data set [8] concerns Saccharomyces cerevisiae. The data set can be described thus: Antifungal activity against Saccharomyces cerevisiae AD over-expressing Candida albicans CDR1 after 48 hrs. Format: functional. An outline of the steps: as §4
The test system of data set [9] is Candida albicans. The data set can be described thus: Inhibition of Candida albicans CDR1 expressed in Saccharomyces cerevisiae AD assessed as potentiation of fluconazole-induced antifungal activity against Saccharomyces cerevisiae AD by measuring fold reduction in fluconazole MIC80 by checkerboard method. An outline of the steps:
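AD-CDR1 cells (10⁴) grown 48 h at 30 °C in a CLSI checkerboard, fluconazole 4-209 μM crossed with compound 0.25-400 μM, growth read by optical density. Fold reduction is derived from the fluconazole MIC alone versus the fluconazole MIC in combination.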

Data set [10] concerns Candida albicans. As to the kind of experiment: Inhibition of Candida albicans CDR1 expressed in Saccharomyces cerevisiae AD assessed as reduction in nile red dye efflux at 70 uM after 30 mins by flow cytometry relative to control. An outline of the steps:
as §2

Data set [11] concerns Saccharomyces cerevisiae. The data set can be described thus: Resistance index, ratio of MIC80 for Saccharomyces cerevisiae AD over-expressing Candida albicans MDR1 to MIC80 for Saccharomyces cerevisiae AD1-8u(-). Format: functional. An outline of the steps:
as §4

The subject of data set [12] is Candida albicans. As to the kind of experiment: Inhibition of Candida albicans MDR1 expressed in Saccharomyces cerevisiae AD assessed as ratio of compound MIC80 in combinantion with fluconazole to compound alone MIC80 for Saccharomyces cerevisiae AD by checkerboard method. An outline of the steps: as §3
For data set [13], the system named is Candida albicans. The data set can be described thus: Inhibition of Candida albicans CDR1 expressed in Saccharomyces cerevisiae AD assessed as potentiation of fluconazole-induced antifungal activity against Saccharomyces cerevisiae AD by checkerboard method. An outline of the steps:
as §1

Data set [14] concerns Saccharomyces cerevisiae. As to the kind of experiment: Resistance index, ratio of MIC80 for Saccharomyces cerevisiae AD over-expressing Candida albicans CDR1 to MIC80 for Saccharomyces cerevisiae AD1-8u(-). Format: functional. An outline of the steps: as §4
The test system of data set [15] is Candida albicans. The data set can be described thus: Inhibition of Candida albicans MDR1 expressed in Saccharomyces cerevisiae AD assessed as potentiation of fluconazole-induced antifungal activity against Saccharomyces cerevisiae AD by checkerboard method. An outline of the steps:
as §1

Each structure is given as a SMILES string. Values after ≈ are worked out from the molar mass of the structure shown.

Take `C=C1CC[C@H]2[C@@H](/C=C(\C)C(=O)[C@@]3(O)C[C@H](C)[C@H](O)[C@@H]3[C@H]1OC(=O)c1cccc(C(F)(F)F)c1)C2(C)C`: the “fractional inhibitory concentration index (FICI)” value was 2 with Saccharomyces cerevisiae [1], 0.52 in the data set with Candida albicans [13] and 1.3 in the data set on Candida albicans [15]. Also, the inhibition in the data set with Candida albicans [2] was 25%; in the data set on Candida albicans [10], 70%. In data set [3], this compound came in with a lipophilicity (logP) of 3.41. Besides, the Ratio worked out at 0.5 in the data set with Candida albicans [4]; 1 in the data set with Saccharomyces cerevisiae [5]; 0.87 in the data set on Saccharomyces cerevisiae [11]; 1 in the data set on Candida albicans [12]; 0.99 with Saccharomyces cerevisiae [14]. For the same compound, the MIC80 with Saccharomyces cerevisiae [6] came out at 867 µM (≈ 439 µg/mL); against Saccharomyces cerevisiae [7], 988 µM (≈ 500 µg/mL); with Saccharomyces cerevisiae [8], 982 µM (≈ 497 µg/mL). Moreover, the fold change (FC) in the data set with Candida albicans [9] was determined as 52.

For the origin of these results see ChEMBL document CHEMBL4020757, “Lathyrol and epoxylathyrol derivatives: Modulation of Cdr1p and Mdr1p drug-efflux transporters of Candida albicans in Saccharomyces cerevisiae model” (Bioorg Med Chem, 2017).
